# In ChEMBL document CHEMBL1126641, “Synthesis and opioid activity of dynorphin A-(1-13)NH2 analogues containing cis- and trans-4-aminocyclohexanecarboxylic acid” (J Med Chem, 1993):
# “And” between values parts separate entries of the source, which are not always exact repeats. Equal values may be shown once. Residues, ends and D or L forms follow the SMILES beside them.
# Columns and labels:
# [1] = molecular target: Delta-type opioid receptor (Rattus norvegicus, UniProt P33533); assay: Compound was tested for binding affinity towards delta-opioid receptor in rat forebrain membrane using [3H]DPDPE; assay type: cell membranes
# Mu-type opioid receptor = Mu-type opioid receptor (Rattus norvegicus, UniProt P33535); assay: Compound was tested for binding affinity towards mu-opioid receptor in rat forebrain membrane using [3H]DAMGO; assay type: cell membranes
# [2] = molecular target: T1, Opioid receptors; mu/kappa/delta (Homo sapiens, UniProt P41145+P41143+P35372); assay: Opioid receptor activity in guinea pig ileum assay; assay type: tissue-based, Cavia porcellus; conditions: target entry is the homologue from another species
# [3] = molecular target: Kappa-type opioid receptor (Cavia porcellus, UniProt P41144); assay: Compound was tested for binding affinity towards kappa opioid receptor in guinea pig cerebellar membrane using [3H]bremazocine; assay type: cell membranes, Cerebellum
# In short: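 Competitive inhibition of [3H]bremazocine binding to guinea pig cerebellar membranes. The incubation mixtures contained 100 nM DAMGO. Affinity is reported as Ki.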
# [4] = molecular target: T1, Opioid receptors; mu/kappa/delta; assay: ratio is kappa/mu/delta opioid receptors; assay type: protein assay
# In short: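 The Ki ratio κ/μ/δ is taken from three binding assays. κ: [3H]bremazocine on guinea pig cerebellar membranes, with 100 nM DAMGO present. μ: [3H]DAMGO on rat forebrain membranes. δ: [3H]DPDPE on rat forebrain membranes.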
# Mu-type opioid receptor, sequence (P33535 whole entry): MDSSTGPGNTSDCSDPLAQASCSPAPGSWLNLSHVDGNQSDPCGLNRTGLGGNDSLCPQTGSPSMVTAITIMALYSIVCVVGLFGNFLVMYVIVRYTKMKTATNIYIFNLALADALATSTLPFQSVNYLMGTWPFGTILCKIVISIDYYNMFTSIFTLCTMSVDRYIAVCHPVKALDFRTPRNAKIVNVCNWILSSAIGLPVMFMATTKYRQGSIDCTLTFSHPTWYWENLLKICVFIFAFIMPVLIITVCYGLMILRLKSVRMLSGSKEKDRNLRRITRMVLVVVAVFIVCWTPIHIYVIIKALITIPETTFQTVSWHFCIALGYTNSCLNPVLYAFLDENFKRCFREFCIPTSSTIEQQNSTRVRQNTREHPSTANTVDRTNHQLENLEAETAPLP
# Delta-type opioid receptor, sequence (P33533 whole entry): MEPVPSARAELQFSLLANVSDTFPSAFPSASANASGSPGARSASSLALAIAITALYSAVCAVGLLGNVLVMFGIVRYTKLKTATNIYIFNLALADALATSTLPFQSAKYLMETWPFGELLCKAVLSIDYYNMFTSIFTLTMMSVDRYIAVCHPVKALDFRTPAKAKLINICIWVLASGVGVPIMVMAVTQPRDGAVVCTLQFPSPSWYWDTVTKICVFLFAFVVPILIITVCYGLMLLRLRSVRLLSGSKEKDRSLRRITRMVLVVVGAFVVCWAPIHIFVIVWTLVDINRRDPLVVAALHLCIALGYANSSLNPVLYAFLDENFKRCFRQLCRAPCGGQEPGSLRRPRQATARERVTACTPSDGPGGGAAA
# Kappa-type opioid receptor, sequence (P41144 whole entry): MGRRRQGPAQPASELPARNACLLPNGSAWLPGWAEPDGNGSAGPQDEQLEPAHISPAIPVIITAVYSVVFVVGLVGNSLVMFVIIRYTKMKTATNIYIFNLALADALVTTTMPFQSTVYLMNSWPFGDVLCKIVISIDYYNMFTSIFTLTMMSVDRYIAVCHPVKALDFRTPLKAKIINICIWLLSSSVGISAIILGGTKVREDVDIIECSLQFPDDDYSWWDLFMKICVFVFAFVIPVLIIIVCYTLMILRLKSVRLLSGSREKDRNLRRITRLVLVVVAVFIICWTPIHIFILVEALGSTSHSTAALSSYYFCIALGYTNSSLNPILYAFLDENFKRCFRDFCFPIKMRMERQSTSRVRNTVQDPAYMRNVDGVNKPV
# T1 sequence (P35372 whole entry, looked up): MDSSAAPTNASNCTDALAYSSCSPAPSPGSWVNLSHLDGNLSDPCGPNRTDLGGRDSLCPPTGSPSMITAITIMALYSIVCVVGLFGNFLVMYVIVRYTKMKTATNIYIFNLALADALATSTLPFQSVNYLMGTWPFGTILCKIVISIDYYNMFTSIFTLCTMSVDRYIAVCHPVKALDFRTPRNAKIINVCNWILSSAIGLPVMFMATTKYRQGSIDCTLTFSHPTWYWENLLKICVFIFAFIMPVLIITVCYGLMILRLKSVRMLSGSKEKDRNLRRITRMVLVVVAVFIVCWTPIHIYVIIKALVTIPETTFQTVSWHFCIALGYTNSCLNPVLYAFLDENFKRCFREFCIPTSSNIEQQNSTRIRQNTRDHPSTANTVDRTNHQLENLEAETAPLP
# T1 sequence (P41143 whole entry, looked up): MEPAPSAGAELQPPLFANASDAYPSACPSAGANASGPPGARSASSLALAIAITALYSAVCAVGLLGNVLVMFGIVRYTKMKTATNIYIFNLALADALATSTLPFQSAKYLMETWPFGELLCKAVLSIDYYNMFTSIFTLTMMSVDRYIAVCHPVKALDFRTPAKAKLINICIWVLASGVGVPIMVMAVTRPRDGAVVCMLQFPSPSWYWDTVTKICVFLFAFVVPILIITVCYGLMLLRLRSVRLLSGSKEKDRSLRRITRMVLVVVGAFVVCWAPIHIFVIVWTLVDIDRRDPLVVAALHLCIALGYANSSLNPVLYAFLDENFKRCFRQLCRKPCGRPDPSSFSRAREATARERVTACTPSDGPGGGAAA
# T1 sequence (P41145 whole entry, looked up): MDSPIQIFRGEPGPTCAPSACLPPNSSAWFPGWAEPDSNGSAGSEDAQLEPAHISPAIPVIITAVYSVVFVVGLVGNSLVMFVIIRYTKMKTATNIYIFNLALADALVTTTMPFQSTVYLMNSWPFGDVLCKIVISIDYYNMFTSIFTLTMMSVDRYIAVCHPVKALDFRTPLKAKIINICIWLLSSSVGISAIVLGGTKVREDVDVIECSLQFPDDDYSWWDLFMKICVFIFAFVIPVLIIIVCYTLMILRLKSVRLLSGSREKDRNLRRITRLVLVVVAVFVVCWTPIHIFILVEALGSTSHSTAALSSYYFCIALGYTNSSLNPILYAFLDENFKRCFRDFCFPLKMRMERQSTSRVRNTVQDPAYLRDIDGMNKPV
Compound,Ki [1],Ki (Mu-type opioid receptor),IC50 [2] [nM],Ki [3],Ratio [4]
CC[C@H](C)[C@H](NC(=O)[C@H](CCCN=C(N)N)NC(=O)[C@H](CCCN=C(N)N)NC(=O)[C@H](CC(C)C)NC(=O)[C@H](Cc1ccccc1)NC(=O)CNC(=O)CNC(=O)[C@@H](N)Cc1ccc(O)cc1)C(=O)N[C@@H](CCCN=C(N)N)C(=O)N1CCC[C@H]1C(=O)N[C@@H](CCCCN)C(=O)N[C@@H](CC(C)C)C(=O)N[C@@H](CCCCN)C(N)=O,3.88 nM,0.194 nM,0.24,0.146 nM,–
CC[C@H](C)[C@H](NC(=O)[C@H](CCCN=C(N)N)NC(=O)[C@H](CCCN=C(N)N)NC(=O)[C@H](CC(C)C)NC(=O)[C@H](Cc1ccccc1)NC(=O)CNC(=O)C(C)(C)NC(=O)[C@@H](N)Cc1ccc(O)cc1)C(=O)N[C@@H](CCCN=C(N)N)C(=O)N1CCC[C@H]1C(=O)N[C@@H](CCCCN)C(=O)N[C@@H](CC(C)C)C(=O)N[C@@H](CCCCN)C(N)=O (HELM PEPTIDE1{Y.[Aib].G.F.L.R.R.I.R.P.K.L.K.[am]}$$$$V2.0),–,10 nM,–,50 nM,–
CC[C@H](C)[C@H](NC(=O)[C@H](CCCN=C(N)N)NC(=O)[C@H](CCCN=C(N)N)NC(=O)[C@H](CC(C)C)NC(=O)[C@H](Cc1ccccc1)NC(=O)C1CCC(NC(=O)[C@@H](N)Cc2ccc(O)cc2)CC1)C(=O)N[C@@H](CCCN=C(N)N)C(=O)N1CCC[C@H]1C(=O)N[C@@H](CCCCN)C(=O)N[C@@H](CC(C)C)C(=O)N[C@@H](CCCCN)C(N)=O (stereo partly specified) (HELM PEPTIDE1{Y.[O=C(C1CCC(N[*:1])CC1)[*:2]].F.L.R.R.I.R.P.K.L.K.[am]}$$$$V2.0),1370 nM and 1910 nM,275 nM and 117 nM,4090,13.4 nM and 9.1 nM,4.62 and 3.66
